# Results taken from ChEMBL document CHEMBL1126658, “Thyroid hormone uptake by hepatocytes: structure-activity relationships of phenylanthranilic acids with inhibitory activity” (J Med Chem, 1993).
# Test system: H4
# Experiment: Compound is evaluated for the inhibition of [125I]T3 uptake by H4 rat hepatoma cells at 0.1 mM
# Type: functional
# How it was run: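 H4 rat hepatoma cells grown in DMEM/10% FCS at 37 °C, plated to confluence (2 × 10^6 cells/well), then held overnight in serum-free DMEM. Fresh medium with 10^-11 M [125I]T3 plus test substance (final 0.1 mM from DMSO/ethanol stock; solvent-matched controls), 2 min at 37 °C. Five PBS pH 7.4 washes, 0.1 M NaOH lysis, cell-associated radioactivity counted. Nondisplaceable uptake taken with 10^-5 M unlabeled T3. Percent inhibition vs control, ≥5 replicates.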
row,Structure (SMILES),inhibition at 100 µM [%]
1,COc1ccc(Nc2ccccc2C(=O)O)cc1C(F)(F)F,54
2,O=C(O)c1ccccc1Nc1cc(Cl)cc(Cl)c1,60.6
3,O=C(O)c1ccccc1Nc1cccc(Cl)c1Cl [CLOFENAMIC ACID],56.6
4,O=C(O)c1ccccc1Nc1ccc(Cl)c(Cl)c1,55.6
5,Cc1cccc(Nc2ccccc2C(=O)O)c1C [MEFENAMIC ACID],60.9
6,Cc1cccc(Nc2ccccc2)c1C,35.4
7,O=C(O)c1ccccc1Nc1ccccc1Cl,44.6
8,N#Cc1cccc(Nc2ccccc2C(=O)O)c1,11.6
9,O=C(O)c1ccccc1Nc1c(Cl)cccc1Cl,54.6
10,O=C(O)c1ccccc1Nc1cccc(O)c1,6.6
11,O=C(O)c1ccccc1Nc1cccc(I)c1,40
12,O=C(O)c1ccccc1Nc1cc(Cl)ccc1Cl,43.2
13,Cc1cccc(Nc2ccccc2C(=O)O)c1,30
14,Cc1cccc(C)c1Nc1ccccc1C(=O)O,48
15,Cc1ccc(Cl)c(Nc2ccccc2C(=O)O)c1Cl [MECLOFENAMIC ACID],74.2
16,O=C(O)c1ccccc1Nc1cccc(Br)c1,48.1
17,O=C(O)c1ccccc1Nc1cccc(C(F)(F)F)c1 [FLUFENAMIC ACID],64.4
18,O=C(O)c1ccccc1Nc1ccccc1 [FENAMIC ACID],28
19,O=C(O)c1ccccc1Nc1ccc(Cl)c(C(F)(F)F)c1,51
20,O=C(O)c1ccccc1Nc1cccc(OC(F)(F)C(F)F)c1,57
21,O=C(O)c1ccccc1Nc1cccc(Cl)c1,51.4
22,O=C(O)c1ccccc1Nc1cc(C(F)(F)F)cc(C(F)(F)F)c1,39.5
23,O=C(O)Cc1ccccc1Nc1c(Cl)cccc1Cl [DICLOFENAC],38
24,O=C(O)c1ccccc1Nc1cc(Br)cc(Br)c1,39.1
